Laboratory results as given in ChEMBL document CHEMBL5678805, “Intermittent administration of MEK inhibitor GDC-0973 plus PI3K inhibitor GDC-0941 triggers robust apoptosis and tumor growth inhibition” (Cancer Res, 2012).
Active and inactive are the calls of the source. No cut-off for these calls is given here.

Key:
[1] = Antitumor activity against human MOLM16 cells harboring FLT3 T227M mutant xenografted in mouse assessed as tumor growth inhibition at 5 mg/kg, po; format: functional, MOLM-16; conditions: read-out: TGI
How it was run: (§1)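 Human tumor xenografts in mice were dosed orally at the indicated mg/kg. Tumor volume was measured with calipers as (L×W×W)/2. %TGI = 100 × [1 − (AUC treatment/d)/(AUC vehicle/d)], using the area under the fitted tumor-growth curve per day for each dose group relative to vehicle.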

[2] = target: Dual specificity protein kinase CLK3 (Homo sapiens, UniProt P49761); experiment: Inhibition of CLK3 (unknown origin)
[3] = target: Mast/stem cell growth factor receptor Kit (Homo sapiens, UniProt P10721); experiment: Inhibition of Kit (unknown origin)
[4] = target: Serine/threonine-protein kinase PAK 6 (Homo sapiens, UniProt Q9NQU5); experiment: Inhibition of PAK6 (unknown origin)
[5] = target: Macrophage-stimulating protein receptor (Homo sapiens, UniProt Q04912); experiment: Inhibition of RON (unknown origin)
888-mel = experiment: Inhibition of PI3K/MEK signaling pathway in human 888-mel cells assessed as decrease in ERK phosphorylation by incubated for 24 hrs by Western blot analysis; format: cell-based
A2058 [6] = experiment: Inhibition of PI3K/MEK signaling pathway in human A2058 cells assessed as decrease in ERK phosphorylation by incubated for 24 hrs by Western blot analysis; format: cell-based
Hs-578T = experiment: Antiproliferative activity against human Hs-578T cells assessed as reduction in cell viability incubated for 96 hrs in presence of 4-(2-(1H-indazol-4-yl)-6-((4-(methylsulfonyl)piperazin-1-yl)methyl)thieno[3,2-d]pyrimidin-4-yl)morpholine; format: functional, cell-based
SK-OV-3 = experiment: Antitumor activity against human SK-OV-3 cells harboring FBXW7 R505L and CDKN2A mutant xenografted in mouse assessed as tumor growth inhibition at 5 mg/kg, po; format: functional; conditions: read-out: TGI; how it was run: as §1
[7] = target: Beta-adrenergic receptor kinase 1 (Homo sapiens, UniProt P25098); experiment: Inhibition of GRK2 (unknown origin)
A2058 [8] = experiment: Antitumor activity against human A2058 cells harboring BRAF V600E/PTEN deletion mutant xenografted in mouse assessed as suppression of S6 phosphorylation at 15 mg/kg, po administered every third day for 21 days and measured after 72 hrs post dose in presence of 4-(2-(1H-indazol-4-yl)-6-((4-(methylsulfonyl)piperazin-1-yl)methyl)thieno[3,2-d]pyrimidin-4-yl)morpholine by Western blot analysis; format: functional, organism-based; conditions: time 576.0 hrs
How it was run: (§2)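 Human tumor xenografts in mice. Drugs given orally, as single agents or combined with the PI3K inhibitor. Schedules were daily (QD) or every third day (Q3D) over 21 days. Tumor volume was measured by caliper as (L×W×W)/2. %TGI = 100×[1 − AUC(treatment/d)/AUC(vehicle/d)] from fitted growth curves, with group means. Tumor lysates were immunoblotted for pS6.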

A2058 [9] = experiment: Antitumor activity against human A2058 cells xenografted in mouse assessed as tumor growth inhibition at 20 mg/kg, po administered every third day for 21 days in presence of 4-(2-(1H-indazol-4-yl)-6-((4-(methylsulfonyl)piperazin-1-yl)methyl)thieno[3,2-d]pyrimidin-4-yl)morpholine; format: functional; conditions: A2058, 504 h, time 21 day, read-out: TGI; how it was run: as §2
RPMI-7951 = experiment: Antiproliferative activity against human RPMI-7951 cells assessed reduction in cell viability incubated for 4 days in presence of 4-(2-(1H-indazol-4-yl)-6-((4-(methylsulfonyl)piperazin-1-yl)methyl)thieno[3,2-d]pyrimidin-4-yl)morpholine by celltiter-glo assay; format: functional; conditions: time 4 day
How it was run: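 4-day CellTiter-Glo viability read-out on melanoma lines, cells exposed to increasing concentrations of each inhibitor alone and in combination.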

CDK6/cyclin D3 = CDK6/cyclin D3 (Homo sapiens, UniProt Q00534); experiment: Inhibition of CDK6/cyclinD3 (unknown origin); format: protein-complex assay
MX1 = experiment: Antitumor activity against human MX1 cells harboring PTEN null mutation xenografted in mouse assessed as tumor growth inhibition at 5 mg/kg, po; format: functional; conditions: read-out: TGI; how it was run: as §1
A2058 [10] = experiment: Antitumor activity against human A2058 cells harboring BRAF V600E/PTEN deletion mutant xenografted in mouse assessed as suppression of AKT phosphorylation at 15 mg/kg, po administered every third day for 21 days and measured after 72 hrs post dose in presence of 4-(2-(1H-indazol-4-yl)-6-((4-(methylsulfonyl)piperazin-1-yl)methyl)thieno[3,2-d]pyrimidin-4-yl)morpholine by Western blot analysis; format: functional, organism-based; conditions: time 576.0 hrs
NCI-H441 = experiment: Antitumor activity against human NCI-H441 cells harboring KRAS G12V/TP53 R158L/MET high mutant xenografted in mouse assessed as tumor growth inhibition at 10 mg/kg, po; format: functional; conditions: read-out: TGI; how it was run: as §1
[11] = target: Cyclin-dependent kinase 2/cyclin E1 (Homo sapiens, UniProt P24941); experiment: Inhibition of CDK2/cyclinE (unknown origin); format: protein-complex assay
Casein kinase I = experiment: Inhibition of CK1 (unknown origin); format: protein assay, Homo sapiens
LoVo [12] = experiment: Antitumor activity against human LoVo cells harboring KRAS G13D/CDKN2A P48L/FBXW7 R505C/MSH2/SMO G16_L17insLL/A324T/NF1 R1276Q/Y1607fs17/APC1114 mutant xenografted in mouse assessed as tumor growth inhibition at 5 mg/kg, po; format: functional; conditions: read-out: TGI
How it was run: (§3)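 Single-agent dose ranging in human tumor xenograft mice at 2.5, 5 or 10 mg/kg oral. Tumor volume was measured by caliper as (L×W×W)/2. %TGI = 100×[1 − AUC(treatment/d)/AUC(vehicle/d)] from the fitted growth curve per dose group, relative to vehicle.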

LoVo [13] = experiment: Antitumor activity against human LoVo cells harboring KRAS G13D/CDKN2A P48L/FBXW7 R505C/MSH2/SMO G16_L17insLL/A324T/NF1 R1276Q/Y1607fs17/APC1114 mutant xenografted in mouse assessed as tumor growth inhibition at 10 mg/kg, po; format: functional; conditions: read-out: TGI; how it was run: as §3
DLD-1 = experiment: Antitumor activity against human DLD-1 cells xenografted in mouse assessed as tumor growth inhibition at 15 mg/kg, po administered once a day for 21 days; format: functional; conditions: DLD-1, 504 h, time 21 day, read-out: TGI; how it was run: as §2
[14] = target: Mitogen-activated protein kinase 1 (Homo sapiens, UniProt P28482); experiment: Inhibition of ERK2 (unknown origin)
Ephrin type-B receptor 4 = Ephrin type-B receptor 4 (Homo sapiens, UniProt P54760); experiment: Inhibition of EphB4 (unknown origin)
[15] = target: Serine/threonine-protein kinase PAK 4 (Homo sapiens, UniProt O96013); experiment: Inhibition of PAK4 (unknown origin)
NCI-H2122 = experiment: Antitumor activity against human NCI-H2122 cells xenografted in mouse assessed as tumor growth inhibition at 20 mg/kg, po administered once a day for 21 days; format: functional; conditions: NCI-H2122, 504 h, time 21 day, read-out: TGI
How it was run: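 Mice bearing NCI-H2122 xenografts were given MEK inhibitor, PI3K inhibitor, or both, orally once daily for 21 consecutive days at the doses labeled. Caliper tumor volumes were calculated as (L×W×W)/2. %TGI was derived from the AUC of the fitted growth curve per day relative to vehicle.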

[16] = target: BDNF/NT-3 growth factors receptor (Homo sapiens, UniProt Q16620); experiment: Inhibition of TrkB (unknown origin)
[17] = Inhibition of PKA (unknown origin); design: species or system Homo sapiens

Chain of Mitogen-activated protein kinase 1 (P28482 whole entry): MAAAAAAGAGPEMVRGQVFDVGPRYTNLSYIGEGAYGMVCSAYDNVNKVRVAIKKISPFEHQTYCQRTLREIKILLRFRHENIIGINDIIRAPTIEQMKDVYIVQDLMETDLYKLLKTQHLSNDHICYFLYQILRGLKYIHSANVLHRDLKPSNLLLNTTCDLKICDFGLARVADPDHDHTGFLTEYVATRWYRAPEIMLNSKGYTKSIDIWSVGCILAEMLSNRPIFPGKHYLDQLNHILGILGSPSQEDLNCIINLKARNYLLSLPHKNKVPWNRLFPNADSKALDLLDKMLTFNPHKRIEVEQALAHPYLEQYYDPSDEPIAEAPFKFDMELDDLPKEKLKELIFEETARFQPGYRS
Chain of CDK6/cyclin D3 (P30281 whole entry): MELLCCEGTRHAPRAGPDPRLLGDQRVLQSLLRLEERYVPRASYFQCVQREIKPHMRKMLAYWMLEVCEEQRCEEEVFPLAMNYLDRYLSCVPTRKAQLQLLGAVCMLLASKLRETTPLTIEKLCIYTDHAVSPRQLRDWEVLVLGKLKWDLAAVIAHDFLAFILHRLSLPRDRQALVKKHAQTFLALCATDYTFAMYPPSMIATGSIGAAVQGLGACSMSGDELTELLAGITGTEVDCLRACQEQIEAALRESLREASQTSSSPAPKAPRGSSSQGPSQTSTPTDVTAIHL
Chain of CDK6/cyclin D3 (Q00534 whole entry): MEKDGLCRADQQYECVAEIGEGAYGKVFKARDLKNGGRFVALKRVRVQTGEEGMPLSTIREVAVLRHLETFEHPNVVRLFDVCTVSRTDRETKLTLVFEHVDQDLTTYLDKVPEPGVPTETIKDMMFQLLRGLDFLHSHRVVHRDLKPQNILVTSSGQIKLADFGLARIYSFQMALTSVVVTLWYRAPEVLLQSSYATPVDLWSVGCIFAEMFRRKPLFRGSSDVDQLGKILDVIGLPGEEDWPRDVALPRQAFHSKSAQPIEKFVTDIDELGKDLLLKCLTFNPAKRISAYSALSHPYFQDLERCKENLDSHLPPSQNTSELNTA
Chain of Ephrin type-B receptor 4 (P54760 whole entry): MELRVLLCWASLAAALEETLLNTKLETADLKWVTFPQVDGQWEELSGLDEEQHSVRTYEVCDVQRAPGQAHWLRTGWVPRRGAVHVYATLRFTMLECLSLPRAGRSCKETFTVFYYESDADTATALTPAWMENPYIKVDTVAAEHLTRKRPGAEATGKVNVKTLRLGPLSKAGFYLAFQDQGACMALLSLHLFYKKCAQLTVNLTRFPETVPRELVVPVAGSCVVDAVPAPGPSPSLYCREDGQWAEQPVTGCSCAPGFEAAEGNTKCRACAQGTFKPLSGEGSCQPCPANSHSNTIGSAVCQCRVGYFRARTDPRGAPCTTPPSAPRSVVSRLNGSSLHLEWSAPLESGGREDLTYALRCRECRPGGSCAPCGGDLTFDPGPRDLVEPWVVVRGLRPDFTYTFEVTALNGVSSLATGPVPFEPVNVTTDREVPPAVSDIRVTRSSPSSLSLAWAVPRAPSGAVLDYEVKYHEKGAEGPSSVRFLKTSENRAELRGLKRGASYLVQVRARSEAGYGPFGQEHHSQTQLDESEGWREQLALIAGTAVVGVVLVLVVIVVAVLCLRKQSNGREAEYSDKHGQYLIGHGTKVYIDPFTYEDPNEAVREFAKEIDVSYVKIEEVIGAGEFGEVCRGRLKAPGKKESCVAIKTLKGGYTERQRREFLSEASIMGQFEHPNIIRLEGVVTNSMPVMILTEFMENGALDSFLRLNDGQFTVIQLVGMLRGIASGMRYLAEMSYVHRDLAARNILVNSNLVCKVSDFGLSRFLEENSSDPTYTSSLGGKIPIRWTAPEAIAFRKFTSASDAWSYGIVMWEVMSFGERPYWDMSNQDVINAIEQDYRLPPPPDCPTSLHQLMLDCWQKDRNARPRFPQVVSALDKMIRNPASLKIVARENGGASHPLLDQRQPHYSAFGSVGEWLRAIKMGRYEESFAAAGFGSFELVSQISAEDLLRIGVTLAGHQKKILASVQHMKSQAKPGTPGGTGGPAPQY
Chain of Macrophage-stimulating protein receptor (Q04912 25-304 limits assumed): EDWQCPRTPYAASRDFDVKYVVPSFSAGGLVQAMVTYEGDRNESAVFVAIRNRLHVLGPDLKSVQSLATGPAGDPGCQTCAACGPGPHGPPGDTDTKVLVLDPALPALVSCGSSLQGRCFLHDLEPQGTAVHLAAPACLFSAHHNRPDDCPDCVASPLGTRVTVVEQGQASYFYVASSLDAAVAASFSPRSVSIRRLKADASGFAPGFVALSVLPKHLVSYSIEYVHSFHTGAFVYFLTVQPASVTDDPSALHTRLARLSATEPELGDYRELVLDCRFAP
Chain of Macrophage-stimulating protein receptor (Q04912 310-1400 limits assumed): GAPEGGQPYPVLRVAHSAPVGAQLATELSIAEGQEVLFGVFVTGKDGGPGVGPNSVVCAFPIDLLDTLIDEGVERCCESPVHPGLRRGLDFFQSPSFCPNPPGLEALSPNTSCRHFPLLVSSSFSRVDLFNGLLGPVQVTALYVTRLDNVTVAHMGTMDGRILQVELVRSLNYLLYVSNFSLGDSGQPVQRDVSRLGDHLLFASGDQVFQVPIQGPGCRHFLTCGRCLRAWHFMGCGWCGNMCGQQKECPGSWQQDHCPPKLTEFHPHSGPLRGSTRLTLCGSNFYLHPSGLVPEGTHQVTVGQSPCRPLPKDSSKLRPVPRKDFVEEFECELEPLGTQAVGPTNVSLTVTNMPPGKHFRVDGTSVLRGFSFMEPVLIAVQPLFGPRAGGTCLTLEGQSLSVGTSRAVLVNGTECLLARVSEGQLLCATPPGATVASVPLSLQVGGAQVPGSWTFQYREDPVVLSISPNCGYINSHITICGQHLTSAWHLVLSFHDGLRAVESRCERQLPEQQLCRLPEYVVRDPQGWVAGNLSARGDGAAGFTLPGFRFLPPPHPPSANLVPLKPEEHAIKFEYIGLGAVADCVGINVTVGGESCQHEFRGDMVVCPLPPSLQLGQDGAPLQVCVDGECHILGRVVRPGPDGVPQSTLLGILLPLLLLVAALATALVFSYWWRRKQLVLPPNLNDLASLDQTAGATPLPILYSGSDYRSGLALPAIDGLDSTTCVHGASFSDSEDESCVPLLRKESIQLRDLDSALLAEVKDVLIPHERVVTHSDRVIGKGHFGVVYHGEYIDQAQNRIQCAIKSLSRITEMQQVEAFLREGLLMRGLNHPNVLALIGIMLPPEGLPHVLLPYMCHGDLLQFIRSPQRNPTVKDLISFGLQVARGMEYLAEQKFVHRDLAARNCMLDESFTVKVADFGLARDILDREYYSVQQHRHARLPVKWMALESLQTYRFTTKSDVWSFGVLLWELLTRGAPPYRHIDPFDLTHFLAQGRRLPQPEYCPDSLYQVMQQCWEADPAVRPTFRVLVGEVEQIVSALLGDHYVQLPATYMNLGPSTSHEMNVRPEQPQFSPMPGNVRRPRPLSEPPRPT
Chain of Mast/stem cell growth factor receptor Kit (P10721 whole entry): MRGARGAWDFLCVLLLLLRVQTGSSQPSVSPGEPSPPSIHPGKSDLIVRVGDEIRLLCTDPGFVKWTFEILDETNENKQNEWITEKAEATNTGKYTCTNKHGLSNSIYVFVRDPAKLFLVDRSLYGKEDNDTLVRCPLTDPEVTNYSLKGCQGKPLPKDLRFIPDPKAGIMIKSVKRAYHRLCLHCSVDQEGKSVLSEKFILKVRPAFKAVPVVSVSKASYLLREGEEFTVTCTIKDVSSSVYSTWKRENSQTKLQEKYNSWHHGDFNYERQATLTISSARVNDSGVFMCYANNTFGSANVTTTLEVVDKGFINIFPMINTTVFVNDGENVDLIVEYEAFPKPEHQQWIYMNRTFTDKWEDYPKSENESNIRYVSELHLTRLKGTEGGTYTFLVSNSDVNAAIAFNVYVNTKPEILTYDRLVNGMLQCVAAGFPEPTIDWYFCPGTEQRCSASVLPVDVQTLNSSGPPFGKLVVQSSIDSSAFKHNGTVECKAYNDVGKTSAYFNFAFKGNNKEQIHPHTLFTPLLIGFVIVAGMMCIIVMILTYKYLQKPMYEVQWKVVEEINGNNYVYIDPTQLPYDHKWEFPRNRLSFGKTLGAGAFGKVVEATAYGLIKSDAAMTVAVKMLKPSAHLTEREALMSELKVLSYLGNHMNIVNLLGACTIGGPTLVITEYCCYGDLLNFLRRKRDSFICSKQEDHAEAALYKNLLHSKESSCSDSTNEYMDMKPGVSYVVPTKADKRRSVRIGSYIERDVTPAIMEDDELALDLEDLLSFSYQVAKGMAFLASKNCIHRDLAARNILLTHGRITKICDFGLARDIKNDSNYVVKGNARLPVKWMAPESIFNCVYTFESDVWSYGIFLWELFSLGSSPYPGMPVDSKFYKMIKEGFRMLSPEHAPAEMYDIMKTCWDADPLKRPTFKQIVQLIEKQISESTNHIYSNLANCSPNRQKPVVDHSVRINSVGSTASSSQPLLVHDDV
Chain of Serine/threonine-protein kinase PAK 4 (O96013 whole entry): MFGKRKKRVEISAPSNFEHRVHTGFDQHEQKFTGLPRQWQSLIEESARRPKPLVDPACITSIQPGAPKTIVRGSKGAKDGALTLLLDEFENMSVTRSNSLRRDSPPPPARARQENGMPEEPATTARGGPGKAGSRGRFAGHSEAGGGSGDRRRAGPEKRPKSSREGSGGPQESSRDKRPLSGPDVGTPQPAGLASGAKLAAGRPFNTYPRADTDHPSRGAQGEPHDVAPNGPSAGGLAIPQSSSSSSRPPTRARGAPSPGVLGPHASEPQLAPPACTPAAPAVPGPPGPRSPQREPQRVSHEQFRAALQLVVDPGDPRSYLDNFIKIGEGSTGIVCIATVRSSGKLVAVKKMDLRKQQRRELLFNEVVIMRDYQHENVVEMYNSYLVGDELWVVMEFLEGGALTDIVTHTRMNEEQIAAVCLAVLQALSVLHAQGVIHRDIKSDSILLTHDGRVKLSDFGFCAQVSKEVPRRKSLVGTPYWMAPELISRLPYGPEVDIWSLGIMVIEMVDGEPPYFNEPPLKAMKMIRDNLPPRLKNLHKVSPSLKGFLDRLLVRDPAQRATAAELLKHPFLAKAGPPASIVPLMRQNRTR

SMILES: O=C(c1ccc(F)c(F)c1Nc1ccc(I)cc1F)N1CC(O)([C@@H]2CCCCN2)C1 [COBIMETINIB]
- inhibition in vivo at 5 mg/kg [1]: 30%
- IC50 [2]: > 10 µM
- IC50 [3]: > 10 µM
- IC50 [4]: > 10 µM
- IC50 [5]: > 10 µM
- inhibition (888-mel): Active
- inhibition (A2058 [6]): Active
- Activity (Hs-578T): inactive
- inhibition in vivo at 5 mg/kg (SK-OV-3): 69%
- IC50 [7]: > 10 µM
- Activity (A2058 [8]): Active
- inhibition in vivo at 20 mg/kg (A2058 [9]): 83%
- Activity (RPMI-7951): 60%
- IC50 (CDK6/cyclin D3): > 10 µM
- inhibition in vivo at 5 mg/kg (MX1): 26%
- Activity (A2058 [10]): Active
- inhibition in vivo at 10 mg/kg (NCI-H441): 85%
- IC50 [11]: > 10 µM
- IC50 (Casein kinase I): > 10 µM
- inhibition in vivo at 5 mg/kg (LoVo [12]): 73%
- inhibition in vivo at 10 mg/kg (LoVo [13]): 98%
- inhibition in vivo at 15 mg/kg (DLD-1): 2%
- IC50 [14]: > 10 µM
- IC50 (Ephrin type-B receptor 4): > 10 µM
- IC50 [15]: > 10 µM
- inhibition in vivo at 20 mg/kg (NCI-H2122): 61%
- IC50 [16]: > 10 µM
- IC50 [17]: > 10 µM
